Consider 12 compounds from ChEMBL document CHEMBL1135749, “Stereoselective synthesis and antiviral activity of D-2',3'-didehydro-2',3'-dideoxy-2'-fluoro-4'-thionucleosides” (J Med Chem, 2002).

A short description of data set [1]: Anti-viral activity against HIV-1 in human PBM cells. It is filed as functional, cell-based. Particulars: PBMC. The method, boiled down: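 PHA-stimulated (2-3 days) human PBM cells from healthy seronegative donors, infected in bulk for 1 h with HIV-1 LAI (100 TCID50/1 × 10⁷ cells flask or 200 TCID50/6 × 10⁵ cells/well). Cells then placed on 10-fold serial compound dilutions in RPMI-1640 with IL-2, 5 days at 37 °C. Supernatant RT activity measured by ³H-TTP incorporation on poly(rA)·oligo(dT). EC50 obtained by the median effect method.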

Data set [2] deals with Vero. Briefly: Cytotoxicity against Vero cells. It is filed as cell-based. The note with it: Chlorocebus sabaeus. The method, boiled down:
(§1)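 Uninfected log-phase cells seeded on 10-fold serial drug dilutions: Vero at 5 × 10³, CEM at 2.5 × 10³, and PHA-stimulated PBM at 5 × 10⁴ cells/well. Incubated at 37 °C in 5% CO₂ for 3 days (Vero), 4 days (CEM) or 5 days (PBM). MTT added overnight, then solubilized and read at 570 nm. IC50 by the median effect method.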

The subject of data set [3] is CCRF-CEM. The data set is described as follows: Cytotoxicity against CEM cells. It is filed as cell-based. The note with it: Homo sapiens. The method, boiled down:
as §1

Data set [4] is described as follows: In vitro cytotoxicity against human peripheral blood mononuclear (PBM) cells. It is filed as cell-based. Put shortly: as §1
The target of data set [5] is Adenosine deaminase (Bos taurus) (UniProt P56658). The data set is described as follows: Half life value of the compound.
Data set [6] is described as follows: Antiviral activity against HIV-1xxBRU […] strain in human PBM cells. The note with it: PBMC. It is filed as functional. The method, boiled down: (§2)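 Molecular infectious clones HIV-1 xxBru and HIV-1 M184Vpitt used in PHA-stimulated human PBM cells. Bulk 1 h infection at 100 TCID50/1 × 10⁷ cells (flask) or 200 TCID50/6 × 10⁵ cells/well. Cells then exposed to 10-fold serial compound dilutions for 5 days at 37 °C. Read-out was pelleted-virus RT activity with ³H-TTP. EC50 by the median effect method.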

Data set [7] is described as follows: Antiviral activity against (HIV-1M184V) mutant strain in human PBM cells. It counts as functional. Particulars: PBMC. The method, boiled down: as §2

By EC50 is commonly meant the concentration needed to bring the measured effect to its halfway point. The low end stands for higher potency in that assay, the high end for lower potency in that assay. Usually IC50 stands for the concentration that gives 50% inhibition. Higher therefore signals weaker potency. What is called half-life is the time in which the quantity being followed falls by half. A high value points to slow loss. As a reminder, the EC90 is the point of the concentration-response curve where the effect stands at 90%. Low values mean an effect from little substance, high ones a need for much substance.

In turn, `Nc1nc2c(ncn2[C@@H]2S[C@H](CO)C=C2F)c(=O)[nH]1` showed an EC50 in data set [1] of 80.5 µM. In addition, the IC50 in data set [2], in data set [3] and in data set [4] was over 100 µM throughout.
`O=c1nc(O)ccn1[C@@H]1S[C@H](CO)C=C1F` displayed an EC50 in data set [1] of over 100 µM. Moreover, the IC50 in data set [2], in data set [3] and in data set [4] was over 100 µM each time.
With `O=c1[nH]cnc2c1ncn2[C@@H]1S[C@H](CO)C=C1F`, it took 43.6 µM to reach a half-maximal effect in data set [1] (EC50). Moreover, the IC50 in data set [2], in data set [3] and in data set [4] was over 100 µM throughout.
In turn, `Nc1nc(F)nc2c1ncn2[C@@H]1S[C@H](CO)C=C1F` registered an EC50 in data set [1] of 1.2 µM. Besides, the IC50 in data set [2] came to 7.6 µM; in data set [3], 1.1 µM; in data set [4] it was 1.5 µM.
As to `Nc1ncnc2c1ncn2[C@@H]1O[C@H](CO)[C@@H](O)[C@H]1O` [ADENOSINE], the half-life in data set [5] is 0.5 min.
The compound `Nc1ncnc2c1ncn2[C@@H]1S[C@H](CO)C=C1F` returned an EC50 in data set [1] of 8.1 µM. The half-life in data set [5] turned out to be 33 min. The IC50 in data set [2], in data set [3] and in data set [4] was over 100 µM each time.
`Nc1nc(=O)n([C@@H]2S[C@H](CO)C=C2F)cc1F` displayed an EC50 in data set [1] of 11.6 µM. Besides, the IC50 in data set [2], in data set [3] and in data set [4] was over 100 µM throughout.
Compound `Cc1cn([C@@H]2S[C@H](CO)C=C2F)c(=O)nc1O` had an EC50 in data set [1] of 92.3 µM. Besides, the IC50 was 53 µM in data set [2], over 100 µM in data set [3] and over 100 µM in data set [4].
In data set [5], `Nc1ncnc2c1ncn2[C@@H]1O[C@H](CO)C=C1F` returned a half-life of 42 min.
In the case of `Nc1ccn([C@@H]2CS[C@H](CO)O2)c(=O)n1` [LAMIVUDINE], the values for the EC90 in data set [6] and in data set [7] were 0.08 µM and 535 µM, respectively.
In the case of `Nc1ccn([C@@H]2S[C@H](CO)C=C2F)c(=O)n1`, in data set [1], the EC50 was 1.3 µM. Further, the values for the EC90 in data set [6] and in data set [7] were 5 µM and 125 µM, respectively. The IC50 in data set [2], in data set [3] and in data set [4] was over 100 µM in each case.
Compound `Cc1cn([C@H]2C[C@H](N=[N+]=[N-])[C@@H](CO)O2)c(=O)[nH]c1=O` [ZIDOVUDINE] gave an EC50 in data set [1] of 0.004 µM. Further, the 90% effect concentration (EC90) in data set [6] is 0.01 µM; in data set [7] it was 0.003 µM. Moreover, in data set [4], the IC50 is over 100 µM.
